PubChem BioAssay
Records with an inconclusive call do not appear.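 The calls were made as follows, unless noted: active = cell viability at or below a set limit in both duplicate runs, the limit being the all-compound median minus 4 SD (cut at about 23% in these data, passing the limit was not always enough); inconclusive = no clear call, values can overlap the other calls; inactive = the rest.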

How the values were obtained:
[1] = OD615 S. cerevisiae growth inhibition, permissive medium, pilot counter-assay, permissive growth control for S. cerevisiae lifespan shortening project (AID 705;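 active = growth inhibition above 25% in both replicates, a cutoff set 3 SD above the mean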); conditions: OD615, 24 h, at 10 µM, active compounds read high
How it was run: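 System: S. cerevisiae with engineered DeaD lifespan system / Measured by: absorbance (optical density) at 615 nm / Read-out: reduction in yeast growth (OD615) / Times: 4 h cell pre-growth, 24 h exposure at 30 °C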

[2] = Restrictive medium S. cerevisiae growth inhibition, OD615, pilot screen of yeast lifespan reduction project, restrictive growth control (AID 706;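 active = growth inhibition above a set limit, 3 SD over mean compound inhibition, in both replicates, cut at about 43% in these data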;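 also: modified DeaD lifespan yeast strain shifted to restrictive glucose medium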); conditions: OD615, 48 h, at 10 µM, active compounds read high
How it was run: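 System: Engineered S. cerevisiae DeaD strain | Buffer or medium: Glucose-based CSMM-D restrictive medium | Schedule: 4 h pre-incubation, 48 h exposure at 30 °C | Technique: Optical density at 615 nm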

[3] = viability gain of MRP-1-high H69AR cells under doxorubicin, pilot screen, MRP-1 activator project, CellTiter-Glo, duplicate (AID 807;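 active = viability increase at or above a cutoff of the median across tested compounds plus 3 SD, cut at about 8.5% in these data, passing the limit was not always enough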;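 also: compound pretreatment 18-22 h then 72 h combined with doxorubicin; 0% = doxorubicin alone and 100% = vehicle without doxorubicin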); conditions: H69AR viability with doxorubicin, CellTiter-Glo luminescence; at 10 µM; active compounds read high
[4] = growth suppression of beta-catenin knockout HCT116, pilot screen, human colon tumor cells (AID 823); conditions: CellTiter-Glo, 60 h, at 10 µM, active compounds read low;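 also: 0% = wells killed by 20 µM Hyamine and 100% = untreated DMSO cell wells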
[5] = growth suppression of PTEN-deleted HCT116, pilot screen, cell-based, HCT116 clonal line, CellTiter-Glo (AID 824;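 active = viability at or below 27.92% in each of two runs, the all-compound median minus 4 SD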;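 also: 0% = 20 µM Hyamine control and 100% = vehicle cell control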); conditions: 60 h, at 10 µM, active compounds read low
[6] = inhibitors of the yeast RAM network, pilot screen, dse1pr::URA3 reporter, 5-FOA selection (AID 869;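 active = inhibition over a set limit, the all-compound mean plus 3 SD, in both replicate runs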;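 also: 0% = DMSO wells with no growth and 100% = 10 µM 1-NA-PP1 with full growth; RAM network block rescues cells from 5-FOA so hits raise OD615 growth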); conditions: S. cerevisiae dse1pr::URA3 5-FOA growth, OD615, 2 d; at 10 µM; active compounds read high; strain carries analog-sensitive mutant Cbk1 kinase
[7] = RAM signaling pathway blockade in yeast – S. cerevisiae, Pdr1DBD-CYC8 efflux-inhibited sensitized strain, primary screen (AID 1298;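 active = RAM network inhibition above 8.4% in each of two replicates, 3 SD over the compound average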;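 also: 0% = DMSO untreated cells without growth and 100% = 10 µM 1-NA-PP1 full growth; higher means more yeast growth rescued from 5-FOA killing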); conditions: S. cerevisiae cbk1-as DSE1-URA3 strain, 5-FOA growth OD615, 2 d; at 50 µM; active compounds read high

CC(C)Sc1nc2c(c(=O)n1C)SC(C)C2 (configuration not stated)
inactive: growth inhibition [1] -7.53% | growth inhibition [2] 2.86% | viability increase [3] -1.28% | viability [4] 106% | viability [5] 99.5% | inhibition [6] 1.61% | RAM network inhibition [7] 5.77%

CCOc1ccc(NC(=O)c2ccc(S(=O)(=O)N(C)C)cc2)cc1
inactive: growth inhibition [1] -12.8% | growth inhibition [2] -7.66% | viability increase [3] 0.26% | viability [4] 102% | viability [5] 92.4% | inhibition [6] 1.32% | RAM network inhibition [7] 1.71%

COc1ccc(N(CC(=O)NCc2cccs2)S(=O)(=O)c2c(C)nn(C)c2C)cc1
inactive: growth inhibition [1] -2.88% | growth inhibition [2] -15.2% | viability increase [3] -3.49% | viability [4] 88.6% | viability [5] 86.9% | inhibition [6] 0.535% | RAM network inhibition [7] -0.27%

CC1(C)CC(=O)C=C(NC2CC(C)(C)NC(C)(C)C2)C1
inactive: growth inhibition [1] -11.6% | growth inhibition [2] -15.2% | viability increase [3] -0.93% | viability [4] 102% | viability [5] 98.8% | inhibition [6] 1.32% | RAM network inhibition [7] 3.08%

CCOCCCNC(=O)C(c1ccc(C)cc1)N1CCOCC1 (configuration not stated)
inactive: growth inhibition [1] -11.9% | growth inhibition [2] 2.48% | viability increase [3] -3.18% | viability [4] 93.2% | viability [5] 102% | inhibition [6] 1.84% | RAM network inhibition [7] 1.62%

Cn1cccc1Cc1nnc(SCC(=O)NCCc2ccccc2)n1-c1ccc(F)cc1
inactive: growth inhibition [1] -6.41% | growth inhibition [2] 5.7% | viability increase [3] -2.38% | viability [4] 93.7% | viability [5] 93.3% | inhibition [6] 2.35% | RAM network inhibition [7] 5.42%

CCCCCn1c(=O)[nH]c2cc(C(=O)NCCCN3CCC(C)CC3)ccc2c1=O
inactive: growth inhibition [1] -6.26% | growth inhibition [2] 3.06% | viability increase [3] -6.38% | viability [4] 56.6% | viability [5] 61.9% | inhibition [6] 0.015% | RAM network inhibition [7] 3.34%

Cn1c(=O)c2c(SCC(=O)c3ccccc3)nc(C3CC3)nc2n(C)c1=O
inactive: growth inhibition [1] 13.4% | growth inhibition [2] 7.46% | viability increase [3] -2.05% | viability [4] 76.8% | viability [5] 77.8% | inhibition [6] 1.17% | RAM network inhibition [7] -1.03%

Cc1cc(C)nc(NS(=O)(=O)c2ccc(NC(=O)CCCN3C(=O)c4ccccc4C3=O)cc2)n1
inactive: growth inhibition [1] -7.67% | growth inhibition [2] -0.225% | viability increase [3] -1% | viability [4] 99.6% | viability [5] 100% | inhibition [6] 0.735% | RAM network inhibition [7] 3.72%

O=C(Nc1ccc(OC(F)(F)F)cc1)c1cnc2n(c1=O)CCS2
inactive: growth inhibition [1] -14.9% | growth inhibition [2] -1.33% | viability increase [3] 2.36% | viability [4] 89.9% | viability [5] 79.1% | inhibition [6] 3.13% | RAM network inhibition [7] 4.63%

COc1ccc(CC(=O)Nc2oc(-c3ccccc3)c(-c3ccccc3)c2C#N)cc1OC
inactive: growth inhibition [1] -6.81% | growth inhibition [2] -2.63% | viability increase [3] -0.77% | viability [4] 76.9% | viability [5] 68.2% | inhibition [6] 1.75% | RAM network inhibition [7] 8.44%

COc1ccc(Cc2nc(-c3cccs3)no2)cc1OC
inactive: growth inhibition [1] 1.64% | growth inhibition [2] 5.25% | viability increase [3] 0.92% | viability [4] 76.8% | viability [5] 80.9% | inhibition [6] 1.62% | RAM network inhibition [7] 7.4%

CCCCNC(=O)CS(=O)Cc1nc(-c2ccc(C)cc2)oc1C (configuration not stated)
inactive: growth inhibition [1] -7.66% | growth inhibition [2] 0.83% | viability increase [3] -2.08% | viability [4] 87.4% | viability [5] 88.5% | inhibition [6] -0.365% | RAM network inhibition [7] 2.19%

COc1cccc(N2CCN(C(=O)C3CCCN(S(=O)(=O)c4cnc[nH]4)C3)CC2)c1 (configuration not stated)
inactive: growth inhibition [1] 11.1% | growth inhibition [2] 8.66% | viability increase [3] 0.99% | viability [4] 97% | viability [5] 93% | inhibition [6] -0.27% | RAM network inhibition [7] -0.88%

O=C(CSc1nc2ccccc2c(=O)[nH]1)N1CCCCC1
inactive: growth inhibition [1] -16.2% | growth inhibition [2] -5.08% | viability increase [3] -2.69% | viability [4] 98.7% | viability [5] 84.7% | inhibition [6] 0.395% | RAM network inhibition [7] -0.51%

CSC1=NCCN1C(=O)COc1ccc2ccccc2c1
inactive: growth inhibition [1] -2.13% | growth inhibition [2] -6.38% | viability increase [3] 0.69% | viability [4] 98.9% | viability [5] 101% | inhibition [6] 2.77% | RAM network inhibition [7] -0.94%

CC(C)(C)c1ccc(OCC(O)CS(=O)(=O)c2ccccn2)cc1 (configuration not stated)
inactive: growth inhibition [1] -20.8% | growth inhibition [2] -19.1% | viability increase [3] -0.66% | viability [4] 97.8% | viability [5] 94.5% | inhibition [6] -0.5% | RAM network inhibition [7] 4.16%

CCOC(=O)c1ccc(NC(=O)CSc2nc(C)cc(=O)[nH]2)cc1
inactive: growth inhibition [1] -7.82% | growth inhibition [2] 8.13% | viability increase [3] -1.06% | viability [4] 98.5% | viability [5] 100% | inhibition [6] -0.79% | RAM network inhibition [7] 0.78%

Cc1sc2ncn(CC(=O)NCc3ccccn3)c(=O)c2c1S(=O)(=O)N1CCOCC1
inactive: growth inhibition [1] -11.7% | growth inhibition [2] -5.54% | viability increase [3] 1.3% | viability [4] 101% | viability [5] 99.5% | inhibition [6] 0.485% | RAM network inhibition [7] 3.01%

C=CCn1c(N(C)C)nc2c1c(=O)[nH]c(=O)n2C
inactive: growth inhibition [1] -8.42% | growth inhibition [2] -12.5% | viability increase [3] 1.25% | viability [4] 109% | viability [5] 100% | inhibition [6] 2.38% | RAM network inhibition [7] 4.26%

CCCCn1ccc(=O)c2c(C(F)(F)F)nccc21
inactive: growth inhibition [1] -6.65% | growth inhibition [2] -11.4% | viability increase [3] -3.12% | viability [4] 87.8% | viability [5] 84.4% | inhibition [6] 1.19% | RAM network inhibition [7] -0.41%

O=C(Cn1nc(-c2ccccc2)ccc1=O)Nc1ccc(N2CCN(C(=O)c3ccccc3)CC2)cc1
inactive: growth inhibition [1] -10.1% | growth inhibition [2] -24.7% | viability increase [3] -1.77% | viability [4] 94.5% | viability [5] 87.3% | inhibition [6] 2.17% | RAM network inhibition [7] 8.82%

O=C(Cn1ncc2ccccc21)N1CCc2ccccc21
inactive: growth inhibition [1] -9.24% | growth inhibition [2] -14.6% | viability increase [3] -3% | viability [4] 72.2% | viability [5] 84.2% | inhibition [6] 1.26% | RAM network inhibition [7] 3.51%

COc1ccc(OC)c(C2CC(=O)N3CN(c4ccccc4F)CSC3=C2C#N)c1 (configuration not stated)
inactive: growth inhibition [1] 8.3% | growth inhibition [2] 14.5% | viability increase [3] -1.77% | viability [4] 98.3% | viability [5] 101% | inhibition [6] 1.03% | RAM network inhibition [7] 8.39%

CC(=O)/C(C(=N)N1CCN(Cc2ccccc2)CC1)=C(\C)O
inactive: growth inhibition [1] -12.7% | growth inhibition [2] -5.25% | viability increase [3] -0.02% | viability [4] 103% | viability [5] 101% | inhibition [6] 2.4% | RAM network inhibition [7] 2.85%

c1ccc(-c2cnn3nnnc3n2)cc1
inactive: growth inhibition [1] 0.085% | growth inhibition [2] -12.7% | viability increase [3] -1.17% | viability [4] 102% | viability [5] 97.9% | inhibition [6] 1.85% | RAM network inhibition [7] 1.66%

CCOC(=O)CCSCC(=O)Nc1nnc(C)s1
inactive: growth inhibition [1] -1.14% | growth inhibition [2] -0.57% | viability increase [3] 0.86% | viability [4] 113% | viability [5] 100% | inhibition [6] 0.55% | RAM network inhibition [7] 3.07%

COC(=O)C(CCSC)NC(=O)Cn1ncc2c(=O)oc3ccc(C)cc3c21 (configuration not stated)
inactive: growth inhibition [1] 6.62% | growth inhibition [2] -7.95% | viability increase [3] -3.14% | viability [4] 113% | viability [5] 91.3% | inhibition [6] 0.875% | RAM network inhibition [7] 1.93%

CC1CCCN(c2ncnc3c2cnn3-c2ccc(Cl)cc2)C1 (configuration not stated)
inactive: growth inhibition [1] -6.17% | growth inhibition [2] -16.3% | viability increase [3] 0.48% | viability [4] 76% | viability [5] 79.3% | inhibition [6] -1.04% | RAM network inhibition [7] 4.37%

COc1ccc(OC)c(C2CC(=O)c3c([nH]c(C(=O)OCC4CCCO4)c3C)C2)c1 (configuration not stated)
inactive: growth inhibition [1] -8.91% | growth inhibition [2] -10.4% | viability increase [3] -4.85% | viability [4] 43.8% | viability [5] 39% | inhibition [6] 1.52% | RAM network inhibition [7] 0.79%

CSc1oc(-c2ccc(F)cc2)nc1S(=O)(=O)c1ccccc1
inactive: growth inhibition [1] -2.16% | growth inhibition [2] 0.385% | viability increase [3] -1.13% | viability [4] 97.2% | viability [5] 93.7% | inhibition [6] 0.585% | RAM network inhibition [7] 4.67%

O=C(Nc1ccc(S(=O)(=O)N2CCCC2)cc1)C1COc2ccccc2O1 (configuration not stated)
inactive: growth inhibition [1] -10.9% | growth inhibition [2] -15.6% | viability increase [3] 0.84% | viability [4] 97.8% | viability [5] 83% | inhibition [6] 1.24% | RAM network inhibition [7] 5.44%

Cc1noc(C(=O)NCc2ccco2)c1Cl
inactive: growth inhibition [1] -10.3% | growth inhibition [2] -34.1% | viability increase [3] -3.01% | viability [4] 102% | viability [5] 101% | inhibition [6] 1.78% | RAM network inhibition [7] 2.4%

COc1ccc(NC(=O)c2ccc3c(c2)n(C)c(=O)n3C)cc1
inactive: growth inhibition [1] -9.67% | growth inhibition [2] -7.33% | viability increase [3] -5.39% | viability [4] 55.7% | viability [5] 55.7% | inhibition [6] 1.06% | RAM network inhibition [7] 4.75%

Brc1ccccc1OCCCN1CCOCC1
inactive: growth inhibition [1] -11.7% | growth inhibition [2] -9.51% | viability increase [3] 1.1% | viability [4] 97.8% | viability [5] 98.2% | inhibition [6] 1.48% | RAM network inhibition [7] 4.22%

CCC(=O)Nc1c(C)cc(C)cc1Cl
inactive: growth inhibition [1] -12.5% | growth inhibition [2] -10.9% | viability increase [3] -0.97% | viability [4] 92.7% | viability [5] 96.4% | inhibition [6] 1.44% | RAM network inhibition [7] 0.83%
